# Test results as given in ChEMBL document CHEMBL1221300, “Synthesis and biochemical evaluation of a range of (4-substituted phenyl)sulfonate derivatives of 4-hydroxybenzyl imidazole-based compounds as potent inhibitors of 17alpha-hydroxylase/17,20-lyase (P45017alpha) derived from rat testicular microsomes” (Bioorg Med Chem Lett, 2010).
# Tests used:
# [1] = biological target: T1, Steroid 17-alpha-hydroxylase/17,20 lyase (Rattus norvegicus, UniProt P11715); experiment: Inhibition of 17,20-lyase activity of rat testicular microsomal P450-17alpha
# T1 sequence (P11715 whole entry): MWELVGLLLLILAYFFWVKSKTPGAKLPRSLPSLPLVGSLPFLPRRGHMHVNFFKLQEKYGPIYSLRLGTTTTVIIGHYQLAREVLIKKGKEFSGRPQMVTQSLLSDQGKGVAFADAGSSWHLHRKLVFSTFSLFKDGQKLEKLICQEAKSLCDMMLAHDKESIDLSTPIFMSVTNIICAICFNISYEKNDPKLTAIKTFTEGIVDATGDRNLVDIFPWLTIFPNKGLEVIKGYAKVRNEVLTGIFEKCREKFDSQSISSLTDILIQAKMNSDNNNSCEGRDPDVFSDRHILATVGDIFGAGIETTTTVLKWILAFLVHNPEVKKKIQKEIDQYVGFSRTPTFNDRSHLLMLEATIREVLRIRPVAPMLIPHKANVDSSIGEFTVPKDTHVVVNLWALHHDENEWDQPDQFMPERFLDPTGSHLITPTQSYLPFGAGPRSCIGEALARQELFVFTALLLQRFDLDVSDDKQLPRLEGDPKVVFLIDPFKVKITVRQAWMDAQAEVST
# Outline: (§1)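 Rat testicular microsomal enzyme incubated with radiolabelled substrate. The radiolabelled substrate was separated from the incubation mixture and identified by thin layer chromatography. Both the 17α-hydroxylase and the 17,20-lyase components were assessed this way.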
# [2] = biological target: T1, Steroid 17-alpha-hydroxylase/17,20 lyase; experiment: Inhibition of 17-alpha-hydroxylase activity of rat testicular microsomal P450-17alpha; outline: as §1
IC50 [1],IC50 [2],SMILES
14 nM,200 nM,O=S(=O)(Oc1ccc(Cn2ccnc2)cc1)c1ccc(F)cc1
34 nM,1040 nM,O=S(=O)(Oc1ccc(Cn2ccnc2)cc1)c1ccc(C(F)(F)F)cc1
164 nM,730 nM,Ic1ccc(Cn2ccnc2)cc1
20 nM,110 nM,CCc1ccc(S(=O)(=O)Oc2ccc(Cn3ccnc3)cc2)cc1
10 nM,100 nM,O=S(=O)(Oc1ccc(Cn2ccnc2)cc1)c1ccc(-c2ccccc2)cc1
160 nM,130 nM,CCCCCc1ccc(S(=O)(=O)Oc2ccc(Cn3ccnc3)cc2)cc1
1470 nM,2500 nM,Oc1ccc(Cn2ccnc2)cc1
40 nM,70 nM,CCCCc1ccc(S(=O)(=O)Oc2ccc(Cn3ccnc3)cc2)cc1
30 nM,1210 nM,CCCc1ccc(S(=O)(=O)Oc2ccc(Cn3ccnc3)cc2)cc1
30 nM,40 nM,Cc1ccc(S(=O)(=O)Oc2ccc(Cn3ccnc3)cc2)cc1

SMILES,IC50 [1],IC50 [2]
CC(=O)N1CCN(c2ccc(OCC3COC(Cn4ccnc4)(c4ccc(Cl)cc4Cl)O3)cc2)CC1 (centres undefined) [KETOCONAZOLE],206 nM,2660 nM
c1ccc(Cn2ccnc2)cc1 [BENZYLIMIDAZOLE],> 3000 nM,> 3000 nM
